# Hits are enriched below; roughly 2% of the tested compounds scored in any of these assays.
# TPT1 inh = Candida albicans TPT1 enzyme inhibitors, primary screen, biochemical, fluorescence polarization; tRNA 2'-phosphotransferase TPT1 (Candida albicans SC5314); recombinant caTPT1, FP RNA substrate dephosphorylation; inhibition, % at 5 µM; actives 0.81% (n = 300,000);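 active = inhibition above the mean of all tested compounds plus 3 SD, set per screening campaign, cut at about 24% in these data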;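 note: plate controls were DMSO alone for no effect and ferristatin control at 100 nM for full effect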
# SENP1 FRET inh = human SENP1 catalytic domain inhibitors, primary screen, biochemical, FRET, uHTS. Sentrin-specific protease 1 (Homo sapiens), Q9P0U3. recombinant SENP1 catalytic domain, CyPet-SUMO1-YPet FRET cleavage. inhibition, % at 10 µM. actives 0.21% (n = 360,000). AID 624204, 2012;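 active = inhibition at least 30% at 10 µM, raw YFP signal under a set limit, fluorescence ratio 0.5 to 1.5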;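 note: 0% = enzyme with DMSO and 100% = no enzyme wells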
#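 Test system: recombinant human SENP1 catalytic domain, His6-tagged / Medium: pH 8 Tris buffer with EDTA, NaCl, BME, BSA, NP40, catalase / Also added: SUMO1 FRET substrate flanked by Cypet and Ypet, 25 nM / Times: 50 min reaction at room temperature / Signal: FRET, CFP and YFP emission / Control set: no-enzyme low control and enzyme-plus-DMSO high control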
# CSN deneddyl inh = inhibitors of CSN-mediated cullin deneddylation, primary screen, biochemical, fluorescence polarization, uHTS. COP9 signalosome complex subunit 5 (Homo sapiens), Q92905. Purified CSN, SCF-Nedd8-OG deneddylation. inhibition, % at 12.5 µM. actives 0.38% (n = 360,000);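 active = pattern-corrected inhibition above about 35%, with an unprinted fluorescence ratio check between 0.5 and 1.5, limit read from the data, passing the limit was not always enough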;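 note: 0% = enzyme with substrate and 100% = substrate without enzyme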
#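 test system = HEK293T-derived human Csn5 enzyme | amount = 0.24 nM Csn5 enzyme, final concentration | medium = Tris/NaCl/DTT buffer, pH 7.5 | schedule = 90 min reaction at room temperature | signal = FP | evaluation = inhibition of Csn5 cleavage, % | compound dosing = single dose of 12.5 µM compound with 0.25% DMSO | probe or stimulus = 10 nM SCFSkp2-Nedd8OG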
# ATG4B inh = ATG4B protease inhibitors, primary screen, biochemical, fluorescence, uHTS; actives 0.51% (n = 340,000); ATG4B cleavage of LC3-PLA2, NBD-HPC fluorescence, 1 h; inhibition, % at 8.33 µM; AID 504462, 2011
# Target sequence (Q9Y4P1 whole entry, looked up): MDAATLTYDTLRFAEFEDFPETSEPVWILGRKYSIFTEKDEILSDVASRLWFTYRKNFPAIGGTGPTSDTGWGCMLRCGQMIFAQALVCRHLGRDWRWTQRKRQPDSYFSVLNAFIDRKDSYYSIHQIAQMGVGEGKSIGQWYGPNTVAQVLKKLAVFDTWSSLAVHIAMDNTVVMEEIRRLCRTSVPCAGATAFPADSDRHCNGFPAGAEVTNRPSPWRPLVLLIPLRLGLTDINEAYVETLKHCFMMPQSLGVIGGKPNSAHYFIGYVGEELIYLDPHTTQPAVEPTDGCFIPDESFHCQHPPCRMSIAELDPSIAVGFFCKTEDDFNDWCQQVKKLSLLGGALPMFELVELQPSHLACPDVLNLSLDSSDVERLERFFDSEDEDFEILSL
# Rpn11 block = Rpn11 (PSMD14) deubiquitinase inhibitors, primary screen, biochemical, fluorescence polarization, uHTS | 26S proteasome non-ATPase regulatory subunit 14 (Homo sapiens), O00487 | human 26S proteasome, Ub4-pepOG fluorescence polarization; 20S core pre-blocked with epoxomicin | inhibition, % at 20 µM | actives 0.59% (n = 360,000) | AID 588493, 2011;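 active = inhibition at 20 µM, scaled to each plate's controls, above about 33%, limit read from the data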
# HNF4A DNA FP = change in binding of human HNF4A to DNA, primary screen, biochemical, fluorescence polarization, FITC-DNA; 1 h; activity change, % at 10 µM; actives 0.3% (n = 360,000); in the data active = activity change above about 30%, passing the limit was not always enough
# Rpn11 inh conf = Rpn11 (PSMD14) deubiquitinase inhibitors, confirmation, biochemical, fluorescence polarization, single concentration; shares compounds with Rpn11 block; purified human 26S proteasome, Ub4-pepOG fluorescence polarization; proteasome pretreated with epoxomicin; inhibition, % at 20 µM; actives 29% (n = 1,900)
# MMP-2 counter = MMP-2 enzyme inhibition, confirmation, counter-screen for RPN11 inhibitor project, biochemical, fluorescence, single concentration; shares compounds with Rpn11 block; recombinant MMP-2, FRET peptide cleavage fluorescence; inhibition, % at 20 µM; actives 4% (n = 1,900); AID 602330, 2012;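 note: human MMP-2 activated beforehand with APMA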
# Thrombin FP = bovine thrombin protease inhibition, confirmation, counter-screen for Rpn11 inhibitor project, biochemical, fluorescence polarization, single concentration. shares compounds with Rpn11 block. bovine thrombin cleavage of Ub4-pepOG. inhibition, % at 20 µM. actives 13% (n = 1,900);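 active = mean inhibition at least 40% at 20 µM, or signal 3 deviations below plate average, so some actives read negative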;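 note: plate controls were thrombin with DMSO for no effect and buffer wells lacking thrombin for full effect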
# Starred values were filed as active, the others as inactive; · = no result given; + = active, no number. Cut-off read from the data, not from the text of the source, unless noted: active = inhibition above about 40%; inactive = the rest.
SMILES,TPT1 inh,SENP1 FRET inh,CSN deneddyl inh,ATG4B inh,Rpn11 block,HNF4A DNA FP,Rpn11 inh conf,MMP-2 counter,Thrombin FP
Cc1cc(C)n2nc(N)c(N=Nc3ccc4c(c3)OCO4)c2n1,14.9,-22.6,11.5,-3.1,44.0*,4.6,37.1,-62.5,36.2
C[C@@H]1CN([C@@H](C)CO)C(=O)CCCn2nncc2CO[C@H]1CN(C)Cc1cccnc1,·,-0.6,-3.6,·,-2.5,0.5,·,·,·
Cc1c(CC(=O)N[C@@H](C)C(=O)O)c(=O)oc2cc3oc4c(c3cc12)CCCC4,-1.5,-10.1,3.1,6.8,6.6,-1.2,·,·,·
Cc1ccc(-n2c(-c3ccco3)nc3nc4ccccc4nc32)cc1,-1.5,-44.2,15.2,-7.1,46.4*,7.5,42.9*,-9.1,-15.2
CCOC(=O)c1c(C)[n+]([O-])c2ccc3c(non3O)c12,-2.5,3.3,1.2,-1.4,-1.6,2.7,·,·,·
CC1(C(=O)NCc2ccccc2)CN(S(C)(=O)=O)CC(=O)N1C1CCN(Cc2ccccc2)CC1 (stereo not given),·,-2.6,-0.2,·,·,-1.1,·,·,·
Cc1cc(Br)ccc1SCC(=O)OC/C(O)=C(\C#N)c1nc2ccccc2[nH]1,16.6,-66.5,4.0,-3.1,46.2*,27.5,18.1,-44.2,0.0
O=C(CSCc1ccc(Cl)cc1)NCCSCc1ccco1,2.1,-0.5,-3.7,3.6,1.7,-2.9,·,·,·
Cc1ccccc1NC(=O)CSc1nc(=O)n(CCN2CCOCC2)c2c1CCCC2,-1.9,-3.1,-4.1,-5.4,-6.4,0.1,·,·,·
COc1cc(/C=C2\SC(=S)N(N(C)c3ccccc3)C2=O)ccc1O,12.7,15.2,18.8,-4.8,57.3*,13.5,6.2,-16.1,9.2
CCOC(=O)c1cc(-c2ccccc2)sc1NC(=O)C(C)N1C(=O)NC(C)(c2ccc(Cl)cc2)C1=O (stereo not given),4.9,-13.4,6.1,-7.6,120.2*,50.8*,12.7,11.0,3.6
CCOC(=O)C(NC(=O)C1CCCN1C(=O)OCc1ccccc1)C(=O)OCC (stereo not given),-1.6,5.7,-5.0,7.5,-3.1,-2.5,·,·,·
Cc1ccc(-c2cc([C@H]3[C@@H]4C=CCC[C@@]4(C)C(=O)N3Cc3ccccc3)ccc2F)cc1,-2.4,2.0,4.9,-5.5,10.9,-2.8,·,·,·
Brc1ccc(C2=Nn3c(nnc3-c3cccnc3)SC2)s1,-1.6,-1.2,93.7*,0.0,67.1*,-1.1,0.5,-36.1,-8.8
COc1ccc2[nH]c3c(=O)n(/N=C/c4ccc(OC)c(CN5CCCC5)c4)c(C)nc3c2c1,3.0,-1.1,62.5*,14.3,91.2*,7.1,90.1*,-53.9,-4.2
Cc1cccc(NC(=S)N/N=C/c2ccc([N+](=O)[O-])s2)c1,21.8,37.9,16.8,-18.7,38.6*,10.5,2.1,35.8,-12.7
COc1ccc(-c2[nH]c(-c3ccc(C)cc3)nc2SCC(=O)Nc2nccs2)cc1,-0.6,2.4,-7.2,9.8,84.2*,30.2*,6.5,37.3,-2.8
CCn1c(SCc2nc3scc(-c4ccccc4)c3c(=O)[nH]2)nnc1-c1ccc(Cl)cc1,6.8,1.0,3.1,2.2,24.3,8.4,·,·,·
Cc1ccc(Cc2c(-c3cccc(Br)c3)nc3ccc(Cl)cn23)cc1,·,3.7,5.7,·,41.8*,11.6,14.8,23.6,-0.7
[O-][n+]1nc2ccccc2c2ccccc21,·,2.0,-5.0,9.0,-0.1,5.4,·,·,·
